Measurements taken from ChEMBL document CHEMBL1126632, “Synthesis and dopamine antagonist activity of 2-thioether derivatives of the ergoline ring system” (J Med Chem, 1993).

Experiments:
Assay type in all cases: functional
Rattus norvegicus [1] = assay: Compound was tested for the presence of catalepsy (CAT) in rats after oral administration; ip administration
Rattus norvegicus [2] = assay: Compound was tested for the Conditioned avoidance response (CAR) in rats after oral administration; ip administration
Rattus norvegicus [3] = assay: Percent change in serum prolactin in adult male Dawley rats after intraperitoneal administration.
In short: (§1)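 Adult male Sprague-Dawley rats, groups of 10, given compound in 0.5% lactic acid or vehicle ip 2 h before decapitation. Trunk blood clotted at 4 °C and centrifuged. Serum prolactin measured by NIAMDD radioimmunoassay kit against rat prolactin reference NIAMDD-RP-1. Result expressed as % change from controls run in the same experiment. Means compared by Student's test.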

Mus musculus = assay: Tested for the apomorphine climbing behavior in mice after oral administration
In short: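 Female TO mice (20-25 g), groups of eight, dosed orally with compound or vehicle, then habituated 60 min in wire-mesh cylinders. Apomorphine 2.5 mg/kg sc given; from 10 min later, climbing scored 0-4 (paws on cage) at 5-min intervals for 20 min.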

Rattus norvegicus [4] = assay: Conditioned avoidance response in rats after oral administration
In short: (§2)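 Wistar rats (120-130 g) trained in a shuttle box to cross on a 5-s buzzer; failure within 1 s after the buzzer gave a mild shock. Only well-conditioned animals were used, in groups of five, dosed orally 1 h 50 min before testing. After 10-min habituation they were tested for 20 min. Blockade = shocks received as % of stimuli; EDmin reported.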

Rattus norvegicus [5] = assay: Compound was tested for the presence of catalepsy (CAT) in rats after oral administration
In short: (§3)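 Wistar rats (180-190 g), groups of eight, compound given orally in distilled water or 0.5% carboxymethyl cellulose. Front paws placed on a 1.5 cm rod 7 cm high at 0.5, 1, 1.5, 2, 3, 4 and 5 h; time held recorded up to 20 min and scored 0-5. Maximum score per animal summed (group maximum 40); EDmin = lowest dose exceeding a threshold score.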

Rattus norvegicus [6] = assay: Tested for the amphetamine induced stereotyped behavior in rats after oral administration
In short: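 Wistar rats, groups of eight, given d-amphetamine sulfate 10 mg/kg ip 1 h after test compound. Stereotypy scored 1-8 at eight time points up to 4 h, and the group mean taken at each time. EDmin = lowest dose reducing stereotypy by more than 25% versus amphetamine-treated controls.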

Rattus norvegicus [7] = assay: Tested for the presence of catalepsy(CAT) in rats after oral administration; in short: as §3
Rattus norvegicus [8] = species: Rattus norvegicus; assay: Compound was tested for the Conditioned avoidance response (CAR) in rats; in short: as §2
Rattus norvegicus [9] = assay: % change in serum prolactin in adult male Dawley rats after intraperitoneal administration.; in short: as §1
Rattus norvegicus [10] = species: Rattus norvegicus; assay: Compound was tested for the % change in serum prolactin in adult male Dawley rats.(not significant); in short: as §1

Structure (SMILES)	Change (Rattus norvegicus [3]) [%]	EDmin (Mus musculus) [mg/kg]	EDmin (Rattus norvegicus [4]) [mg/kg]	also measured
CSc1[nH]c2cc(O)cc3c2c1C[C@@H]1[C@@H]3C=C(C)CN1C	-50	25		EDmin (Rattus norvegicus [1]): 25 mg/kg; EDmin (Rattus norvegicus [2]): 25 mg/kg
O=C(CCCN1CCC(O)(c2ccc(Cl)cc2)CC1)c1ccc(F)cc1 [HALOPERIDOL]	1413	1	0.5	EDmin (Rattus norvegicus [5]): 0.5 mg/kg
CC1=C[C@@H]2c3cccc4[nH]c(Sc5ccccc5)c(c34)C[C@H]2N(C)C1	141	25	2.5	EDmin (Rattus norvegicus [6]): 20 mg/kg; EDmin (Rattus norvegicus [7]): 10 mg/kg
CC1=C[C@@H]2c3cccc4[nH]c(Sc5ccc(Cl)cc5)c(c34)C[C@H]2N(C)C1		>100	100	
CSc1[nH]c2cccc3c2c1C[C@@H]1[C@@H]3C[C@@H](C)CN1C	570	40	5	EDmin (Rattus norvegicus [6]): 5 mg/kg; EDmin (Rattus norvegicus [7]): 20 mg/kg
CSc1[nH]c2cccc3c2c1C[C@@H]1[C@@H]3C=C(C)CN1C	532	50	2.5	EDmin (Rattus norvegicus [6]): 5 mg/kg; EDmin (Rattus norvegicus [7]): 10 mg/kg
CSc1[nH]c2cccc3c2c1C[C@@H]1[C@@H]3C[C@H](C)CN1C	63	>25	40	
CSc1[nH]c2cccc3c2c1C[C@@H]1[C@@H]3C=C(CO)CN1C	481	>25		EDmin (Rattus norvegicus [1]): 12.5 mg/kg; EDmin (Rattus norvegicus [2]): 6 mg/kg
CCCSc1[nH]c2cccc3c2c1C[C@@H]1[C@@H]3C[C@@H](C)CN1C	76		>50	
C[C@@H]1C[C@@H]2c3cccc4[nH]cc(c34)C[C@H]2N(C)C1			>40	
CCSc1[nH]c2cccc3c2c1C[C@@H]1[C@@H]3C=C(C)CN1C	67	>100	25	EDmin (Rattus norvegicus [7]): 40 mg/kg
C[C@H]1C[C@@H]2c3cccc4[nH]cc(c34)C[C@H]2N(C)C1			>50	
CCCCCCSc1[nH]c2cccc3c2c1C[C@@H]1[C@@H]3C=C(C)CN1C	-4	>100	50	
CC1=C[C@@H]2c3cccc4[nH]c(SC(C)C)c(c34)C[C@H]2N(C)C1	132		10	EDmin (Rattus norvegicus [8]): 2.5 mg/kg; EDmin (Rattus norvegicus [6]): 10 mg/kg
CN1CCN(C2=Nc3cc(Cl)ccc3Nc3ccccc32)CC1 [CLOZAPINE]	1.6	20	30	EDmin (Rattus norvegicus [6]): 40 mg/kg; EDmin (Rattus norvegicus [5]): 80 mg/kg
COc1ccc(Sc2[nH]c3cccc4c3c2C[C@@H]2[C@@H]4C=C(C)CN2C)cc1		>100	>80	Change (Rattus norvegicus [9]): 31%
CN(C)CCCN1c2ccccc2Sc2ccc(Cl)cc21 [CHLORPROMAZINE]			10	EDmin (Rattus norvegicus [5]): 10 mg/kg
CCCSc1[nH]c2cccc3c2c1C[C@@H]1[C@@H]3C=C(C)CN1C		>50		
CC1=C[C@@H]2c3cccc4[nH]c([S+](C)[O-])c(c34)C[C@H]2N(C)C1 (stereo partly specified)	98	>100	>50	
CCN1CC(C)=C[C@@H]2c3cccc4[nH]c(SC)c(c34)C[C@H]21	-65	100	25	
CC1=C[C@@H]2c3cccc4[nH]c(S(C)(=O)=O)c(c34)C[C@H]2N(C)C1		>100	>50	Change (Rattus norvegicus [9]): 30%
CSc1c2c3c(cccc3n1C)[C@H]1C=C(C)CN(C)[C@@H]1C2		100	100	Change (Rattus norvegicus [10]): -23%
CSc1[nH]c2cccc3c2c1C[C@H]1NCC(C)=C[C@H]31		50	>50	Change (Rattus norvegicus [9]): 24%
CCCN1C[C@H](C)C[C@@H]2c3cccc4[nH]c(SC)c(c34)C[C@H]21			>50	
C[C@@H]1C[C@@H]2c3cccc4[nH]c(Sc5ccccc5)c(c34)C[C@H]2N(C)C1	106		20	EDmin (Rattus norvegicus [8]): 10 mg/kg; EDmin (Rattus norvegicus [6]): 20 mg/kg
C[C@H]1C[C@@H]2c3cccc4[nH]c(Sc5ccccc5)c(c34)C[C@H]2N(C)C1	15	>50	>50	
CSc1c2c3c(cccc3n1CO)[C@H]1C=C(C)CN(C)[C@@H]1C2	91	>100	20	EDmin (Rattus norvegicus [5]): 80 mg/kg
CCCN1CC(C)=C[C@@H]2c3cccc4[nH]c(SC)c(c34)C[C@H]21	-74	>50		
CC1=C[C@@H]2c3cccc4[nH]c(SCc5ccccc5)c(c34)C[C@H]2N(C)C1		100	25	Change (Rattus norvegicus [9]): -9%; EDmin (Rattus norvegicus [7]): 80 mg/kg
